Experimental data: paper PMC8693849 (RSC Advances, 2021)
Values after ≈ are worked out from the molar mass of the structure shown.

How the values were obtained:
[1] = system: P. fluorescens (S 97); experiment: Agar diffusion method, zone of inhibition; assay type: cell-based, Pseudomonas fluorescens; conditions: for zone of inhibition at 10 µg/mL / zone of inhibition at 15 µg/mL: Pseudomonas fluorescens, 24 h, read-out: Diameter of zone inhibition; for Diameter of zone inhibition: P. fluorescens (S 97), average of triplicate
Method in brief: (§1)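 Bacterial strains were tested by agar diffusion on nutrient agar (peptone 5 and meat extract 3 g L⁻¹ in distilled water, pH 7.0, 2% agar, autoclaved 121 °C for 20 min). Each test compound (1 mg) was dissolved in 1 mL DMSO and made up to 10 mL with sterile water (100 μg mL⁻¹ stock). The solution was placed in the agar, and inhibition zones were measured after 24 h incubation. Values are the mean of triplicate readings.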

[2] = system: P. phaseolicola (GSPB 2828); experiment: Agar diffusion method, zone of inhibition; assay type: cell-based, Pseudomonas phaseolicola; conditions: for zone of inhibition at 10 µg/mL / zone of inhibition at 15 µg/mL: Pseudomonas, 24 h, read-out: Diameter of zone inhibition; for Diameter of zone inhibition: P. phaseolicola (GSPB 2828), 15 μg mL^−1, 24 h, average of triplicate
Method in brief: as §1

[3] = system: C. albicans; experiment: Agar diffusion method, zone of inhibition; assay type: cell-based, Candida albicans; conditions: for zone of inhibition at 10 µg/mL / zone of inhibition at 15 µg/mL: Candida albicans, 24 h, read-out: Diameter of zone inhibition; for Diameter of zone inhibition: C. albicans, average of triplicate
Method in brief: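 For agar diffusion against C. albicans, each test compound (1 mg) was dissolved in 1 mL DMSO and diluted to 10 mL with sterile water (100 μg mL⁻¹ stock). The solution was placed in the agar, and the inhibition zone diameter was read after 24 h. Values are the average of triplicate readings.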

[4] = system: K. pneumoniae (MDR clinical isolate); experiment: Zone of inhibition against MDR clinical isolate; assay type: cell-based; conditions: for zone of inhibition at 15 µg/mL: Klebsiella pneumoniae, read-out: Diameter of zone inhibition; for Diameter of zone inhibition: MDR K. pneumoniae clinical isolate, 15 μg mL^−1
[5] = system: MRSA1 (methicillin resistant S. aureus); experiment: Zone of inhibition against MDR clinical isolate; assay type: cell-based; conditions: for zone of inhibition at 15 µg/mL: Staphylococcus aureus, read-out: Diameter of zone inhibition; for Diameter of zone inhibition: MRSA1 clinical isolate, 15 μg mL^−1
[6] = system: MRSA1 (methicillin resistant S. aureus); experiment: Minimal inhibitory concentration; assay type: cell-based
Method in brief: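 Broth microdilution against MDR clinical isolates: 80 μl Mueller–Hinton broth plus 20 μl tween 80 received 100 μl test compound, then two-fold serial dilution. Each well was inoculated with 100 μl of 0.5 McFarland suspension ([…]) and incubated covered at 35 ± 2 °C for 24 h. MIC is the lowest concentration inhibiting growth.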

[7] = system: Gram-positive bacteria; experiment: Agar diffusion method; assay type: cell-based, S. aureus (ATCC 25923) and S. pyogenes (ATCC 19615); conditions: summary of Table 1
Method in brief: as §1

[8] = system: S. aureus (ATCC 25923); experiment: Agar diffusion method, zone of inhibition; assay type: cell-based, Staphylococcus aureus; conditions: for zone of inhibition at 15 µg/mL / zone of inhibition at 10 µg/mL: Staphylococcus aureus, ATCC25923, 24 h, read-out: Diameter of zone inhibition; for Diameter of zone inhibition: S. aureus (ATCC 25923), 15 μg mL^−1, 24 h, average of triplicate
Method in brief: as §1

[9] = system: Gram-negative bacteria; experiment: Agar diffusion method; assay type: cell-based, P. phaseolicola (GSPB 2828) and P. fluorescens (S 97); conditions: summary of Table 1
Method in brief: as §1

[10] = system: S. pyogenes (ATCC 19615); experiment: Agar diffusion method, zone of inhibition; assay type: cell-based, Streptococcus pyogenes; conditions: Streptococcus pyogenes, ATCC19615, 24 h, read-out: Diameter of zone inhibition
[11] = MRSA1 clinical isolate, Table 2

Molecule	zone of inhibition at 10 µg/mL [1]	zone of inhibition at 15 µg/mL [1]	zone of inhibition at 10 µg/mL [2]	zone of inhibition at 15 µg/mL [2]	zone of inhibition at 10 µg/mL [3]	zone of inhibition at 15 µg/mL [3]	zone of inhibition at 15 µg/mL [4]	zone of inhibition at 15 µg/mL [5]	Activity against Gram-positive bacteria [7]	zone of inhibition at 15 µg/mL [8]	Activity against Gram-negative bacteria [9]	zone of inhibition at 10 µg/mL [10]	zone of inhibition at 15 µg/mL [10]	zone of inhibition at 10 µg/mL [8]	also measured
O=C(N[C@H](CO)[C@H](O)c1ccc([N+](=O)[O-])cc1)C(Cl)Cl [Chloramphenicol, reference compound]	30 mm	30 mm	25 mm	25 mm											
CC(=O)C1=C(C)N2NC(c3ccccc3O)N(C(Cc3c[nH]c4ccccc34)C(=O)O)C2=NC1c1ccc(Cl)cc1 (centres unmarked) [Compound 2c, 2-(6-Acetyl-5-(4-chlorophenyl)-2-(2-hydroxyphenyl)-7-methyl-1,2-dihydro-[1,2,4]triazolo[1,5-a]pyrimidin-3(5H)-yl)-3-(1H-indol-3-yl)propanoic acid]	12 mm	22 mm	11 mm	23 mm	6 mm	9 mm	8 mm	26 mm	active						MIC ([6]; MRSA1, Table 4): 25 µg/mL (≈ 43.9 µM); SI (selectivity index, CC50/MIC) ([6]; MRSA1 vs VERO cells): 10; MIC ([6]; Staphylococcus aureus): 25 µg/mL (≈ 43.9 µM)
CC(C(=O)O)N1C2=NC(c3ccc(Cl)cc3)c3c([nH]c(=O)[nH]c3=O)N2NC1(C)c1ccccc1O (centres unmarked) [Compound 5, 2-(5-(4-Chlorophenyl)-2-(2-hydroxyphenyl)-2-methyl-6,8-dioxo-1,2,6,7,8,9-hexahydropyrimido[5,4-e][1,2,4]triazolo[1,5-a]pyrimidin-3(5H)-yl)propanoic acid]	15 mm	28 mm		30 mm	7 mm	9 mm	23 mm	8 mm		26 mm	active	11 mm	25 mm		
CC(C(=O)O)N1C2=NC(c3ccc(Cl)cc3)C3=C(CC(C)(C)CC3=O)N2NC1(C)c1ccccc1O (centres unmarked) [Compound 7, 2-(5-(4-Chlorophenyl)-2-(2-hydroxyphenyl)-2,8,8-trimethyl-6-oxo-1,2,6,7,8,9-hexahydro-[1,2,4]triazolo[1,5-a]quinazolin-3(5H)-yl)propanoic acid]			19 mm		10 mm	11 mm	20 mm	8 mm		23 mm	active	12 mm	20 mm	15 mm	
CCOC(=O)C1=C(C)N2NC(C)(c3ccccc3O)N(C(Cc3c[nH]c4ccccc34)C(=O)O)C2=NC1c1ccc(Cl)cc1 (centres unmarked) [Compound 3d, 2-(5-(4-Chlorophenyl)-6-(ethoxycarbonyl)-2-(2-hydroxyphenyl)-2,7-dimethyl-1,2-dihydro-[1,2,4]triazolo[1,5-a]pyrimidin-3(5H)-yl)-3-(1H-indol-3-yl)propanoic acid]	10 mm		11 mm	23 mm	9 mm	10 mm	6 mm	6 mm	active						
CC(=O)C1=C(C)N2NC(c3ccccc3O)N(C(C)C(=O)O)C2=NC1c1ccc(Cl)cc1 (centres unmarked) [Compound 2a, 2-(6-Acetyl-5-(4-chlorophenyl)-2-(2-hydroxyphenyl)-7-methyl-1,2-dihydro-[1,2,4]triazolo[1,5-a]pyrimidin-3(5H)-yl)propanoic acid]	16 mm									16 mm		12 mm		10 mm	
CC(C(=O)O)N1C2=NC(c3ccc(Cl)cc3)C3=C(CCCC3=O)N2NC1(C)c1ccccc1O (centres unmarked) [Compound 6, 2-(5-(4-Chlorophenyl)-2-(2-hydroxyphenyl)-2-methyl-6-oxo-1,2,6,7,8,9-hexahydro-[1,2,4]triazolo[1,5-a]quinazolin-3(5H)-yl)propanoic acid]	19 mm			29 mm	7 mm	8 mm	22 mm	10 mm		25 mm	active	10 mm	24 mm	15 mm	
2-(5-(4-Chlorophenyl)-6-cyano-2-(2-hydroxyphenyl)-7-imino-2-methyl-1,2-dihydro-[1,2,4]triazolo[1,5-a]pyrimidin-3(7H)-yl)-3-(1H-indol-3-yl)propanoic acid [Compound 8d]									active						Diameter of zone inhibition ([1]; 10 μg mL^−1, 24 h): 12 mm; Diameter of zone inhibition ([1]; 15 μg mL^−1, 24 h): 22 mm; Diameter of zone inhibition ([3]; 10 μg mL^−1, 24 h): 6 mm; Diameter of zone inhibition ([3]; 15 μg mL^−1, 24 h): 7 mm; Diameter of zone inhibition [8]: 29 mm; Diameter of zone inhibition [4]: 10 mm; Diameter of zone inhibition [5]: 25 mm; MIC [6, 11]: 50 µg/mL; Diameter of zone inhibition [2]: 24 mm
CCOC(=O)C1=C(C)N2NC(C)(c3ccccc3O)N(C(C)C(=O)O)C2=NC1c1ccc(Cl)cc1 (centres unmarked) [Compound 3b, 2-(5-(4-Chlorophenyl)-6-(ethoxycarbonyl)-2-(2-hydroxyphenyl)-2,7-dimethyl-1,2-dihydro-[1,2,4]triazolo[1,5-a]pyrimidin-3(5H)-yl)propanoic acid]					10 mm	12 mm	27 mm	12 mm		25 mm	active		24 mm	12 mm	
CC(=O)OCC1=C(C(=O)O)N2C(=O)[C@@H](NC(=O)Cc3cccs3)[C@H]2SC1 [Cephalothin, reference compound]										28 mm		30 mm	30 mm	28 mm	
CC(=O)C1=C(C)N2NC(C)(c3ccccc3O)N(C(C)C(=O)O)C2=NC1c1ccc(Cl)cc1 (centres unmarked) [Compound 2b, 2-(6-Acetyl-5-(4-chlorophenyl)-2-(2-hydroxyphenyl)-2,7-dimethyl-1,2-dihydro-[1,2,4]triazolo[1,5-a]pyrimidin-3(5H)-yl)propanoic acid]	15 mm	29 mm	16 mm		6 mm	8 mm	25 mm	8 mm			active	10 mm		12 mm	
Clc1ccccc1C(c1ccccc1)(c1ccccc1)n1ccnc1 [Clotrimazole, reference compound]					36 mm	44 mm									
2-(5-(4-Chlorophenyl)-6-cyano-2-(2-hydroxyphenyl)-7-imino-1,2-dihydro-[1,2,4]triazolo[1,5-a]pyrimidin-3(7H)-yl)-3-(1H-indol-3-yl)propanoic acid [Compound 8c]									active						Diameter of zone inhibition ([1]; 10 μg mL^−1, 24 h): 13 mm; Diameter of zone inhibition ([1]; 15 μg mL^−1, 24 h): 23 mm; Diameter of zone inhibition ([3]; 10 μg mL^−1, 24 h): 8 mm; Diameter of zone inhibition ([3]; 15 μg mL^−1, 24 h): 11 mm; Diameter of zone inhibition [8]: 30 mm; Diameter of zone inhibition [4]: 12 mm; Diameter of zone inhibition [5]: 28 mm; MIC [6, 11]: 50 µg/mL; Diameter of zone inhibition [2]: 24 mm
